In ChEMBL document CHEMBL1154237, “Influenza A (H(1)N(1)) Antiviral and Cytotoxic Agents from Ferula assa-foetida” (J Nat Prod, 2009):
≈ marks a conversion by molar mass, not a printed value.

Experiments:
[1] = Cytotoxicity against human Hep3B cells after 3 days by MTT assay; assay type: functional, cell-based, Hep 3B2; conditions: 72 h
Method in brief: (§1)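 Freshly trypsinized cells were seeded at 5000-10 000 cells/well, with compounds added from DMSO stock, and cultured 3 days. Attached cells were then incubated with MTT (0.5 mg/mL, 1 h), solubilized in DMSO, and absorbance read at 550 nm.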

[2] = test system: HepG2; experiment: Cytotoxicity against human HepG2 cells after 3 days by MTT assay; assay type: functional, cell-based; conditions: HepG2, 72 h; method in brief: as §1
[3] = test system: MDA-MB-231; experiment: Cytotoxicity against human MDA-MB-231 cells after 3 days by MTT assay; assay type: functional, cell-based; conditions: MDA-MB-231, 72 h; method in brief: as §1
[4] = test system: MCF7; experiment: Cytotoxicity against human MCF7 cells after 3 days by MTT assay; assay type: functional, cell-based; conditions: MCF7, 72 h; method in brief: as §1
[5] = test system: Ca9-22; experiment: Cytotoxicity against human Ca9-22 cells after 3 days by MTT assay; assay type: functional, cell-based; conditions: Ca9-22, 72 h; method in brief: as §1
[6] = test system: A549; experiment: Cytotoxicity against human A549 cells after 3 days by MTT assay; assay type: functional, cell-based; conditions: A549, 72 h; method in brief: as §1
[7] = test system: Influenza A virus; experiment: Antiviral activity against Influenza A virus H1N1 infected in MDCK cells assessed as inhibition of virus-induced cytopathic effect after 3 days by XTT assay; assay type: functional, organism-based; conditions: 72 h
Method in brief: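 MDCK cells, trypsinized and seeded at 1.0 × 10^5 cells/mL, grown 24 h at 35 °C, 5% CO2 in MEM with 2% FCS plus antibiotics. Virus added for 1 h, then test substances at several concentrations in triplicate. After 3 days at 35 °C, XTT added for 3 h and OD492/OD690 read.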

Q: With C=C1CC[C@]2(C)C(C)(C)[C@@H](OC(C)=O)CC[C@]2(C)[C@H]1COc1ccc2ccc(=O)oc2c1 [POLYANTHININ] as the compound, how does the IC50 [1] read?
A: Its IC50 is 5.9 µg/mL (≈ 13.5 µM).

Q: What about the IC50 [2] of the same compound?
A: The IC50 was 10.4 µg/mL (≈ 23.8 µM).

Q: What about the IC50 [3] of the same compound?
A: Its IC50 is 15.7 µg/mL (≈ 35.8 µM).

Q: What about the IC50 [4] of the same compound?
A: Its IC50 is 9.94 µg/mL (≈ 22.7 µM).

Q: What about the IC50 [5] of the same compound?
A: The IC50 was 12.7 µg/mL (≈ 28.9 µM).

Q: And the IC50 [6]?
A: The IC50 was 12.3 µg/mL (≈ 28 µM).

Q: Which IC50 [7] does the source give for CC1=CC(=O)[C@@H]2C(C)(C)C(=O)CC[C@@]2(C)[C@@H]1COc1ccc2ccc(=O)oc2c1 here?
A: The IC50 was 0.32 µg/mL (≈ 0.811 µM).

Q: And the IC90 [7]?
A: The IC90 was 0.37 µg/mL (≈ 0.938 µM).

Q: What does the source list for CC(=O)OC(CC=C(C)C)/C(C)=C/[C@@H](O)C/C(C)=C/COc1ccc2ccc(=O)oc2c1 (stereo partly drawn)?
A: IC50 [7]: 0.81 µg/mL (≈ 1.84 µM); IC90 [7]: 1.56 µg/mL (≈ 3.54 µM); IC50 [1]: 9.82 µg/mL (≈ 22.3 µM); IC50 [2]: 15.6 µg/mL (≈ 35.4 µM); IC50 [3]: > 20 µg/mL; IC50 [4]: > 20 µg/mL; IC50 [5]: 14.2 µg/mL (≈ 32.3 µM); IC50 [6]: > 20 µg/mL

Q: For COC(=O)CC[C@H]1C(=C(C)C)CC[C@H](C)[C@]1(C)COc1ccc2ccc(=O)oc2c1 [METHYL GALBANATE], which IC50 [7] is on record?
A: Its IC50 is 0.26 µg/mL (≈ 0.63 µM).

Q: And the IC50 [1]?
A: Its IC50 is 4.33 µg/mL (≈ 10.5 µM).

Q: And the IC50 [2]?
A: The IC50 was 8.42 µg/mL (≈ 20.4 µM).

Q: What about the IC50 [3] of the same compound?
A: Its IC50 is over 20 µg/mL.

Q: And the IC50 [4]?
A: Its IC50 is over 20 µg/mL.

Q: And the IC50 [5]?
A: The IC50 was 19.1 µg/mL (≈ 46.3 µM).

Q: And the IC50 [6]?
A: The IC50 was over 20 µg/mL.

Q: Which results are given for CCC(C)SSC/C=C/OS(C)=O (stereo not drawn) [FOETISULFIDE C]?
A: IC50 [1]: 19.2 µg/mL (≈ 79.9 µM); IC50 [2]: > 20 µg/mL; IC50 [3]: > 20 µg/mL; IC50 [4]: > 20 µg/mL; IC50 [5]: 16.5 µg/mL (≈ 68.5 µM); IC50 [6]: 9.14 µg/mL (≈ 38 µM)

Q: For NC12CC3CC(CC(C3)C1)C2 [AMANTADINE], which IC50 [7] is on record?
A: Its IC50 is 0.92 µg/mL (≈ 6.08 µM).

Q: What does the source list for COc1cc(C=O)ccc1O [VANILLIN]?
A: IC50 [1]: > 20 µg/mL; IC50 [2]: > 20 µg/mL; IC50 [3]: > 20 µg/mL; IC50 [4]: 15.7 µg/mL (≈ 103 µM); IC50 [5]: > 20 µg/mL; IC50 [6]: 16.4 µg/mL (≈ 108 µM)

Q: With COc1cccc2c1C(=O)c1c(O)c3c(c(O)c1C2=O)C[C@@](O)(C(=O)CO)C[C@@H]3O[C@H]1C[C@H](N)[C@H](O)[C@H](C)O1 [DOXORUBICIN] as the compound, how does the IC50 [1] read?
A: Its IC50 is 0.41 µg/mL (≈ 0.754 µM).

Q: What about the IC50 [2] of the same compound?
A: Its IC50 is 0.16 µg/mL (≈ 0.294 µM).

Q: What about the IC50 [4] of the same compound?
A: The IC50 was 0.43 µg/mL (≈ 0.791 µM).

Q: And the IC50 [5]?
A: The IC50 was 0.14 µg/mL (≈ 0.258 µM).

Q: What about the IC50 [6] of the same compound?
A: The IC50 was 0.35 µg/mL (≈ 0.644 µM).

Q: For CC1=CC(=O)[C@@H]2C(C)(C)[C@H](O)CC[C@@]2(C)[C@@H]1COc1ccc2ccc(=O)oc2c1 [LIGUPERSIN A], which IC50 [7] is on record?
A: Its IC50 is 0.86 µg/mL (≈ 2.17 µM).

Q: What about the IC90 [7] of the same compound?
A: Its IC90 is 1.75 µg/mL (≈ 4.41 µM).

Q: Which IC50 [7] does the source give for C=C1CC[C@@H]2C(C)(C)[C@H](O)CC[C@@]2(C)[C@H]1COc1ccc2ccc(=O)oc2c1 [FARNESIFEROL A] here?
A: Its IC50 is 0.51 µg/mL (≈ 1.33 µM).

Q: What about the IC90 [7] of the same compound?
A: The IC90 was 0.64 µg/mL (≈ 1.67 µM).

Q: And the IC50 [1]?
A: Its IC50 is 7.66 µg/mL (≈ 20 µM).

Q: And the IC50 [2]?
A: The IC50 was 14.9 µg/mL (≈ 38.9 µM).

Q: And the IC50 [3]?
A: Its IC50 is 19 µg/mL (≈ 49.7 µM).

Q: And the IC50 [4]?
A: Its IC50 is 15.6 µg/mL (≈ 40.7 µM).

Q: And the IC50 [5]?
A: The IC50 was 12.1 µg/mL (≈ 31.6 µM).

Q: And the IC50 [6]?
A: Its IC50 is 15.8 µg/mL (≈ 41.3 µM).

Q: Which IC50 [1] does the source give for C[C@@H]1C[C@@H](O)[C@]2(C)[C@@H](C)C(=O)CC[C@H]2[C@]1(C)COc1ccc2ccc(=O)oc2c1 [KAMOLONOL] here?
A: Its IC50 is 17.9 µg/mL (≈ 45 µM).

Q: And the IC50 [2]?
A: Its IC50 is over 20 µg/mL.

Q: And the IC50 [3]?
A: The IC50 was over 20 µg/mL.

Q: What about the IC50 [4] of the same compound?
A: Its IC50 is over 20 µg/mL.

Q: What about the IC50 [5] of the same compound?
A: The IC50 was over 20 µg/mL.

Q: And the IC50 [6]?
A: The IC50 was over 20 µg/mL.

Q: Which IC50 [7] does the source give for CC1=CC[C@@H]2C(C)(C)[C@@H](O)CC[C@@]2(C)[C@@H]1COc1ccc2ccc(=O)oc2c1 [CONFEROL] here?
A: The IC50 was 0.47 µg/mL (≈ 1.23 µM).

Q: And the IC90 [7]?
A: Its IC90 is 0.83 µg/mL (≈ 2.17 µM).

Q: What about the IC50 [1] of the same compound?
A: Its IC50 is 2.63 µg/mL (≈ 6.88 µM).

Q: What about the IC50 [2] of the same compound?
A: The IC50 was 0.51 µg/mL (≈ 1.33 µM).

Q: What about the IC50 [3] of the same compound?
A: The IC50 was over 20 µg/mL.

Q: And the IC50 [4]?
A: Its IC50 is 3.38 µg/mL (≈ 8.84 µM).

Q: And the IC50 [5]?
A: The IC50 was 6.83 µg/mL (≈ 17.9 µM).

Q: What about the IC50 [6] of the same compound?
A: Its IC50 is 9.08 µg/mL (≈ 23.7 µM).

Q: Which IC50 [7] does the source give for CC(C)=CCC/C(C)=C/[C@@H](O)C/C(C)=C/COc1ccc2ccc(=O)oc2c1 here?
A: The IC50 was 0.36 µg/mL (≈ 0.941 µM).

Q: And the IC90 [7]?
A: Its IC90 is 0.62 µg/mL (≈ 1.62 µM).

Q: For C/C(=C\COc1ccc2ccc(=O)oc2c1)CC/C=C(\C)CC[C@@H](O)C(C)(C)O, which IC50 [7] is on record?
A: The IC50 was 0.99 µg/mL (≈ 2.47 µM).

Q: And the IC90 [7]?
A: The IC90 was 2.05 µg/mL (≈ 5.12 µM).

Q: And the IC50 [1]?
A: The IC50 was over 20 µg/mL.

Q: And the IC50 [2]?
A: Its IC50 is over 20 µg/mL.

Q: What about the IC50 [3] of the same compound?
A: The IC50 was over 20 µg/mL.

Q: What about the IC50 [4] of the same compound?
A: The IC50 was 14.3 µg/mL (≈ 35.6 µM).

Q: And the IC50 [5]?
A: Its IC50 is over 20 µg/mL.

Q: And the IC50 [6]?
A: The IC50 was 11 µg/mL (≈ 27.4 µM).

Q: For CC(C)=C1CC[C@H](C)[C@](C)(COc2ccc3ccc(=O)oc3c2)[C@H]1CCC(=O)O [GALBANIC ACID], which IC50 [7] is on record?
A: The IC50 was 0.45 µg/mL (≈ 1.13 µM).

Q: Which IC50 [7] does the source give for C/C(=C\COc1ccc2ccc(=O)oc2c1)CC[C@@H]1C(C)(C)[C@H]2CC[C@]1(C)O2 [FARNESIFEROL C] here?
A: The IC50 was 0.29 µg/mL (≈ 0.758 µM).

Q: What about the IC90 [7] of the same compound?
A: The IC90 was 0.5 µg/mL (≈ 1.31 µM).
